In ChEMBL document CHEMBL1133167, “Synthesis and opioid receptor affinity of morphinan and benzomorphan derivatives: mixed kappa agonists and mu agonists/antagonists as potential pharmacotherapeutics for cocaine dependence” (J Med Chem, 2000):
Structures can show the parent of a compound that is named as a salt.

Experiments:
[1] = biological target: Kappa-type opioid receptor (Cavia porcellus, UniProt P41144); experiment: Binding affinity towards Opioid receptor kappa 1 by displacing the radioligand [3H]U-69593 from guinea pig brain membrane
In short: (§1)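 Guinea pig brain membranes (homogenised, preincubated 37 °C 30 min, washed), 500 µg protein, with 12 concentrations of compound in 50 mM Tris-HCl pH 7.5 at 25 °C for 60 min. Nonspecific binding defined with 1 µM naloxone. Glass-fibre filtration, with PEI-soaked filters for kappa. IC50 by log-probit fit; three experiments in triplicate, mean ± SEM.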

Mu-type opioid receptor = Mu-type opioid receptor (Cavia porcellus, UniProt P97266); experiment: Binding affinity towards Opioid receptor mu 1 by displacing the radioligand [3H]DAMGO from guinea pig brain membrane; in short: as §1
[2] = Binding affinity towards Opioid receptor delta 1 by displacing the radioligand [3H]naltrindole from guinea pig brain membrane
Cavia porcellus = species: Cavia porcellus; experiment: Selectivity kappa/delta
[3] = biological target: Opioid receptor (mu and kappa) (Cavia porcellus) (UniProt P41144+P97266); experiment: Selectivity kappa/mu; format: protein assay
Chain of Opioid receptor (mu and kappa) (Cavia porcellus) (P41144 whole entry, looked up): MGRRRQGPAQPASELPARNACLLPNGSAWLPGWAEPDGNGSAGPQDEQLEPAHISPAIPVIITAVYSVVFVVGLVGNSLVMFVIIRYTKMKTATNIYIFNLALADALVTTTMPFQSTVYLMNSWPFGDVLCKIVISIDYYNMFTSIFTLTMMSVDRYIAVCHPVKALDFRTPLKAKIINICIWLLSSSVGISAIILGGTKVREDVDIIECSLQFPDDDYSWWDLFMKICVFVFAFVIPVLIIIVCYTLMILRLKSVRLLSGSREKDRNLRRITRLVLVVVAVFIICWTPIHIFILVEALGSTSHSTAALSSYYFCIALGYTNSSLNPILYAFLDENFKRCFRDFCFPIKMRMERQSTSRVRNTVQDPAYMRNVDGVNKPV
Chain of Opioid receptor (mu and kappa) (Cavia porcellus) (P97266 whole entry, looked up): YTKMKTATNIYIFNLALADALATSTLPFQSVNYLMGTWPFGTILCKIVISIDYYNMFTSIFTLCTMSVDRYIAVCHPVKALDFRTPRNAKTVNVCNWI

Chain of Kappa-type opioid receptor (P41144 whole entry): as the sequence (P41144 whole entry, looked up) above
Chain of Mu-type opioid receptor (P97266 whole entry): as the sequence (P97266 whole entry, looked up) above

| Compound | Ki [1] [pM] | Ki (Mu-type opioid receptor) [pM] | Ki [2] [pM] | Selectivity (Cavia porcellus) | Selectivity [3] |
| --- | --- | --- | --- | --- | --- |
| C[C@H]1[C@H]2Cc3ccc(O)cc3[C@]1(C)CCN2CC1CC1 [CYCLAZOCINE] | 52 |  |  |  |  |
| CC[C@@]12CCN(CC3CC3)C(C(=O)c3ccc(O)cc31)[C@@H]2C [ETHYLKETOCYCLAZOCINE] |  | 780 | 3400 |  |  |
| C[C@H]1C2C(=O)c3ccc(O)cc3[C@@]1(C)CCN2CC1CCCO1 (some centres not stated) | 720000 |  |  |  |  |
| Oc1ccc2c(c1)[C@@]13CCCC[C@H]1[C@@H](C2)N(CC1CC1)CC3 [CYCLORPHAN] | 53 |  |  |  |  |
| O=C1c2ccc(O)cc2C23CCCCC2C1N(CC1CC1)CC3 (single isomer, unassigned; (-)) | 24000 | 240000 |  | 6 | 1 |
| Oc1ccc2c(c1)[C@@]13CCCC[C@H]1[C@@H](C2)N(CC1CCC1)CC3 [BUTORPHAN] | 73 |  |  |  |  |
| O=C1c2ccc(O)cc2C23CCCCC2C1N(CC1CCCO1)CC3 (single isomer, unassigned; (-)) | 180 | 380 |  | 6 | 2 |
| CN1CC[C@]23CCCC[C@H]2[C@H]1Cc1ccc(O)cc13 [LEVORPHANOL HYDROCHLORIDE] | 2300 | […] |  | […] | […] |
| Oc1ccc2c(c1)[C@@]13CCCCC1[C@@H](C2)N(C[C@@H]1CCCO1)CC3 (some centres not stated) | 150 | 10 |  | 2 | 0.066 |
